The values below come from ChEMBL document CHEMBL1123743, “Antisecretory activity of human, dog, and rat metabolites of fenoctimine” (J Med Chem, 1987).

One assay is filed under the species Cavia porcellus. Kind of assay: Anticholinergic activity was determined in vitro by measuring their effect on the acetylcholine chloride induced contraction of guinea pig ileum. It counts as functional. The method, boiled down: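 Ileum was isolated from female guinea pigs (200–500 g) killed with CO2. Acetylcholine chloride was added in rising concentrations up to maximal response. Test compound was given 2 min before the agonist, with antagonism assessed against the maximal acetylcholine dose. Full concentration–response curves were run.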

Assay [1] has as its system Rattus norvegicus. The experiment in a line: Antisecretory activity was evaluated in acute gastric fistula of rat after administration of 40 mg/kg; I=inactive. It counts as functional, organism-based. More on the design: dose 40 mg/kg. The settings on record: Stomach.
In assay [2] the test system is Rattus norvegicus. The experiment in a line: Antisecretory activity was evaluated in acute gastric fistula of rat after intraperitoneal administration. In kind it is functional. The settings on record: Stomach, ip.
The subject of assay [3] is Rattus norvegicus. The experiment in a line: Antisecretory activity was evaluated in acute gastric fistula of rat after peroral administration. In kind it is functional. The settings on record: Stomach, po. In a few lines:
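Female Sprague-Dawley rats (120–160 g), food-deprived ≥18 h, given drug or vehicle (0.5% methocel) orally 1 h before surgery. Under ether anesthesia a flanged polyethylene cannula was placed in the fundic stomach. The first 30-min collection was discarded, then two 1-h samples were taken. Volume was measured and acidity titrated to pH 7 with 0.01 N NaOH. ED50 = dose giving 50% inhibition of total acid output vs controls, by least-squares regression.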

Assay [4] has as its system Rattus norvegicus. Kind of assay: Antisecretory activity was evaluated in acute gastric fistula of rat after intravenous administration. It counts as functional. The settings on record: Stomach.

By IC50 is commonly meant the concentration at which inhibition is half-maximal. The term ED50 denotes the dose at which the effect has come halfway, by size or by number of responders.

Each structure is given as a SMILES string. Converted amounts (≈) assume the structure as drawn. The source made the active and inactive calls. The calls are words filed in the database; no cut-off is given here.

With `O=CN1CCC(C(c2ccccc2)c2ccccc2)CC1`, half-maximal inhibition in the assay filed under Cavia porcellus (IC50) was put at 21.9 µg/mL (≈ 78.4 µM). Further, the ED50 entry in the assay on Rattus norvegicus [1] is “inactive”.

Take `C/C(CCCCCC/N=C\N1CCC(C(c2ccccc2)c2ccccc2)CC1)=N\O.O=S(=O)(O)c1ccc2ccccc2c1`: in the assay filed under Cavia porcellus, the IC50 is 4.1 µg/mL. Moreover, the ED50 in the assay with Rattus norvegicus [2] is 8.8 mg/kg; with Rattus norvegicus [3], 12.5 mg/kg.

On to `CN1[C@@H]2CC[C@H]1C[C@@H](OC(=O)C(CO)c1ccccc1)C2` (stereo partly drawn) [ATROPINE], for which 0.0038 µg/mL (≈ 0.0131 µM) corresponded to half-maximal inhibition in the assay filed under Cavia porcellus (IC50). This molecule also came in with an ED50 in the assay with Rattus norvegicus [3] of 1.1 mg/kg.

As for `CC(=O)CCCCCC/N=C/N1CCC(C(c2ccccc2)c2ccccc2)CC1`, the half-inhibitory concentration (IC50) in the assay filed under Cavia porcellus came out at 2.2 µg/mL (≈ 5.44 µM). The ED50 in the assay on Rattus norvegicus [2] stood at 1.5 mg/kg; in the assay with Rattus norvegicus [3], 10.5 mg/kg.

The molecule `CCCCCCCC/N=C\N1CCC(C(c2ccccc2)c2ccc(OC)cc2)CC1.O=C(O)/C=C/C(=O)O` (stereo not drawn) yielded an IC50 in the assay listed under Cavia porcellus of 1.9 µg/mL. Besides, the ED50 with Rattus norvegicus [2] came to 0.63 mg/kg; in the assay with Rattus norvegicus [3] it was 15.7 mg/kg.

For `OCCCCCC/N=C/N1CCC(C(c2ccccc2)c2ccccc2)CC1`, the IC50 in the assay listed under Cavia porcellus is 0.26 µg/mL (≈ 0.687 µM). The 50% effective dose (ED50) was found to be 2 mg/kg with Rattus norvegicus [2], 4.5 mg/kg with Rattus norvegicus [4] and 11.2 mg/kg with Rattus norvegicus [3].

In turn, `CN/C(=N\CCSCc1nc[nH]c1C)NC#N` [CIMETIDINE] came in with an ED50 with Rattus norvegicus [3] of 7.6 mg/kg.

In the assay listed under Cavia porcellus, `OCCCCCCCC/N=C/N1CCC(C(c2ccccc2)c2ccccc2)CC1` had an IC50 of 0.29 µg/mL (≈ 0.713 µM). In addition, the ED50 in the assay with Rattus norvegicus [2] stood at 0.44 mg/kg; with Rattus norvegicus [4], 9.7 mg/kg; in the assay with Rattus norvegicus [3], 8.5 mg/kg.

Consider `Cl.O.O=C([O-])CCCCCCC/N=C/N1CCC(C(c2ccccc2)c2ccccc2)CC1.O=C([O-])CCCCCCC/N=C/N1CCC(C(c2ccccc2)c2ccccc2)CC1.[Zn+2]`, for which, in the assay listed under Cavia porcellus, the IC50 was 1.2 µg/mL.

For the molecule `CCCCCCCC/N=C/N1CCC(C(c2ccccc2)c2ccc(O)cc2)CC1.O=S(=O)(O)c1ccc2ccccc2c1` (stereo not drawn), in the assay listed under Cavia porcellus, half-maximal inhibition (IC50) required 0.96 µg/mL. The values for the median effective dose (ED50) with Rattus norvegicus [2] and with Rattus norvegicus [3] were 3.1 mg/kg and > 40 mg/kg, respectively.

As to `CC(O)CCCCCC/N=C/N1CCC(C(c2ccccc2)c2ccccc2)CC1` (stereo not drawn), the IC50 in the assay listed under Cavia porcellus was 1.7 µg/mL (≈ 4.18 µM). The molecule further registered an ED50 in the assay on Rattus norvegicus [3] of 8.9 mg/kg.

`COC(=O)CCCCCCC/N=C/N1CCC(C(c2ccccc2)c2ccccc2)CC1.O=C(O)/C=C/C(=O)O` displayed an IC50 in the assay filed under Cavia porcellus of 0.3 µg/mL. The median effective dose (ED50) was determined as 4.7 mg/kg in the assay on Rattus norvegicus [4] and 10.1 mg/kg in the assay on Rattus norvegicus [3].

`CC1(CCCCCC/N=C\N2CCC(C(c3ccccc3)c3ccccc3)CC2)OCCO1.O=C(O)/C=C/C(=O)O`: the half-inhibitory concentration (IC50) in the assay listed under Cavia porcellus is 1.96 µg/mL. Also, the ED50 in the assay on Rattus norvegicus [2] was 0.98 mg/kg; in the assay with Rattus norvegicus [3], 4.8 mg/kg.

Consider `CCCCCCCC/N=C/N1CCC(C(c2ccccc2)c2ccccc2)CC1` [FENOCTIMINE], for which, in the assay filed under Cavia porcellus, half-maximal inhibition (IC50) was put at 1.8 µg/mL (≈ 4.61 µM). For the same molecule, the ED50 in the assay with Rattus norvegicus [2] is 0.6 mg/kg; in the assay with Rattus norvegicus [4], 1.1 mg/kg; with Rattus norvegicus [3], 3.9 mg/kg.
